Diaphorase inh: counter-screen for diaphorase-based assays: diaphorase inhibitors and chemical oxidizers; diaphorase resazurin-to-resorufin fluorescence, NADH, 16 min; bacterial (C. kluyveri) enzyme, not human; inhibition, % at 20 µM; actives 0.69% (n = 190,000);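 active = primary screen inhibition at 20 µM above a set limit, cut at about 50% in these data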;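 note: plate controls were DMSO with full reaction for no effect and wells lacking NADH for full effect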
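Test system: diaphorase enzyme from Clostridium kluyveri; amount: diaphorase at 0.14 U/mL in enzyme working solution; detection: fluorescence of resorufin formed from resazurin, Ex 544/Em 590 nm; times: reaction incubation of 16 min at room temperature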
G6PDH CS: inhibits Leuconostoc G6PDH, flagging false hits in G6PDH-based assays | Purified L. mesenteroides G6PDH, diaphorase/resazurin coupled fluorescence, 45 min | inhibition, % at 5 µM | actives 0.12% (n = 200,000); in the data active = inhibition above about 50%
PfG6PD inh: PfG6PD (Plasmodium falciparum) enzyme inhibition | actives 0.78% (n = 350,000) | PfGluPho enzyme, NADPH resazurin-diaphorase fluorescence | inhibition, % at 20 µM | AID 504690;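 active = inhibition reaching at least a set limit at 20 µM in the primary screen, cut at about 59% in these data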;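 note: 0% = DMSO wells with substrate and 100% = DMSO wells lacking glucose-6-phosphate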
Diaphorase act: counter-screen for diaphorase-based assays: diaphorase activators and chemical reducers; actives 0.005% (n = 190,000); activation factor at 20 µM; Diaphorase/resazurin coupled assay, resorufin fluorescence, 16 min; hits give high values; 1 = vehicle wells, 0 = NADH-free wells; AID 1229;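 active = diaphorase activity raised at least twofold by the compound at 20 µM; inactive = activation factor below 2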
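Material: Clostridium kluyveri diaphorase, purified enzyme; Quantity: enzyme 0.07 U/mL final; Medium: HEPES pH 7.4 buffer with MgCl2 and Tween 20; Dosing: single compound dose of 20 µM, 1% DMSO final; Schedule: 16 min reaction at room temperature; Measured by: red resorufin fluorescence at 544/590 nm excitation/emission.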
Tb hexokinase: blocks Trypanosoma brucei hexokinase 1 activity; recombinant TbHK1, G6PDH-coupled NADH A340; inhibition, % at 10 µM; actives 0.11% (n = 220,000); AID 1430;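 active = inhibition of 50% or more in the single-dose primary screen; inactive = inhibition below 50%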
HKDC1 inh: inhibitors of human hexokinase HKDC1. Q2TB90. recombinant HKDC1, G6PDH/diaphorase resazurin coupled fluorescence. inhibition, % at 20 µM. actives 0.16% (n = 340,000);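 active = inhibition above about 35% when tested at 20 µM, limit read from the data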;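 note: plate controls were DMSO wells with enzyme for no effect and DMSO wells lacking enzyme for full effect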
Target sequence (Q2TB90 whole entry, looked up): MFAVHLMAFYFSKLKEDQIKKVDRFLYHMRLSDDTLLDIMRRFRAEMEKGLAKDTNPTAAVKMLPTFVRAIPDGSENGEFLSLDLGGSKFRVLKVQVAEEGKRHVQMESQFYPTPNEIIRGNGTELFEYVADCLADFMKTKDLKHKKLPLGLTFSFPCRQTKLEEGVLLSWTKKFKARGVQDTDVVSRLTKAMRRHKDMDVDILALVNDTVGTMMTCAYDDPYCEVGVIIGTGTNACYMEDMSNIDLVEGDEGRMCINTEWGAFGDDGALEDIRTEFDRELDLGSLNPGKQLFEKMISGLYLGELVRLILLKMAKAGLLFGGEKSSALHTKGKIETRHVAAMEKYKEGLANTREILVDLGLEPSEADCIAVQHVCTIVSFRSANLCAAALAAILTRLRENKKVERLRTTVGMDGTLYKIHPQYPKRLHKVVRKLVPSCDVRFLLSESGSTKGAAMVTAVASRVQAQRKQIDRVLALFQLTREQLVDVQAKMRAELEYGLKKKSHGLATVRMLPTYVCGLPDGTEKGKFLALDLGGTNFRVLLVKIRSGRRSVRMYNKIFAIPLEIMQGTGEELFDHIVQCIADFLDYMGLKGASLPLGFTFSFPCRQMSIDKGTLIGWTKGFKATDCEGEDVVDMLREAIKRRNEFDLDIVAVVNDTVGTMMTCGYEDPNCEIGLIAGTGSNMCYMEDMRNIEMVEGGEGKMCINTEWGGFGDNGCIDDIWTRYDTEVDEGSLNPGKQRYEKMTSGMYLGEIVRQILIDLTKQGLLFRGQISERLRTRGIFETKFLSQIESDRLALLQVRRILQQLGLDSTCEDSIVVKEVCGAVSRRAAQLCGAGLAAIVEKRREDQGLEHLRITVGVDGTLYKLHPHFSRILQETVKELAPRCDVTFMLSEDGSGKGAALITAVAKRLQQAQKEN
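Test system: Recombinant HKDC1 (HK5) hexokinase enzyme, produced in-house | Input: HKDC1 at 5 µg/mL | Buffer or medium: Tris pH 8.0 buffer with MgCl2, Tween-20, BSA, BME | Schedule: 90 min reaction incubation at room temperature, dark | Technique: Resazurin-to-resorufin fluorescence via G6PDH and diaphorase coupling, 525/613 nm | Controls: DMSO wells with and without enzyme mix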
An asterisk follows results filed as active; x = no result given. Shown are actives, neighbours in structure and some others; about 1.3% of the full set was active somewhere.

SMILES | Diaphorase inh | G6PDH CS | PfG6PD inh | Diaphorase act | Tb hexokinase | HKDC1 inh
O=C(NC1=C(Nc2ccc(Cl)cc2)C(=O)c2ccccc2C1=O)c1ccccc1 | 33 | 43 | 45 | 0.7 | -1 | 5
Cc1nc(Cl)sc1C(=O)O | 4 | 4 | 5 | 1 | 55* | -3
O=C(CSc1nnc(Cc2cc(=O)[nH]c(=O)[nH]2)n1-c1ccccc1)N1CCCCC1 | 12 | 1 | 26 | 0.9 | -5 | -3
Cc1nnc(SCC(=O)NC2CCCCC2)[nH]c1=O | x | x | 3 | x | x | -1
CN(C)c1cc(N/N=C/c2ccc(Cl)cc2)nc(N(C)C)n1 | 54* | 43 | 42 | 0.5 | -2 | 11
COc1ccc(/C=C(\NC(=O)c2ccccc2)C(=O)N2CCC(C)CC2)cc1 | x | x | 8 | x | x | 7
COc1ccc(Br)cc1C(=O)Nc1ccc(C(=O)O)cc1 | 92* | 4 | -1 | 0.1 | 6 | -6
CC(Sc1nnc(-c2ccccc2)c(-c2ccccc2)n1)C(=O)Nc1ncc(Cl)cc1Cl (stereo not given) | 53* | -11 | 20 | 0.5 | -6 | 14
COc1ccccc1CN1CC(C(=O)N(C)CCc2nc3ccc(F)cc3[nH]2)CCC1=O (stereo not given) | x | x | -3 | x | x | 2
CCCc1cc(-c2nc(N)ncc2-c2ccc3c(c2)OCCCO3)c(O)cc1OC | 26 | -41 | 71* | 0.7 | -4 | 8
Cc1cc2nc3c(=O)n(C4CCCCC4)c(=O)[nH]c3nc2cc1N | 60* | 30 | 47 | 0.4 | 5 | 11
O=C(O)/C=C/C(=O)Nc1ccc2c(c1)NC(=O)CO2 | 61* | 7 | 13 | 0.4 | -4 | -4
CCCCCNC(=O)c1ccc2c(=O)[nH]c3c(C(=O)NCC4CCCO4)sc(=S)n3c2c1 (stereo not given) | 65* | -2 | 6 | 0.4 | -13 | 25
O=C(/C=C/c1ccccc1[N+](=O)[O-])NC1CCCC1 | 14 | 6 | 4 | 0.9 | -9 | 6
COc1ccc(CSCC(=O)N/N=C/c2ccc(OCC(=O)NCc3ccco3)cc2)cc1 | 25 | -1 | -9 | 0.7 | 5 | -1
CCOC(=O)c1c(C)oc2c1c(C=NCCO)c(O)c1ccccc12 | 82* | 57* | 58 | 0.2 | -16 | 22
Cc1ccc(-n2nnnc2SCC(=O)NC2CCS(=O)(=O)C2)c(C)c1 (stereo not given) | x | x | -7 | x | x | -1
CC1(c2cccc(Br)c2)NC(=O)N(CC(=O)Nc2ccc(S(N)(=O)=O)cc2)C1=O (stereo not given) | x | x | 3 | x | x | -6
CC12CCC(C(=O)N(CSC(=S)N/N=C\c3ccccc3)C1=O)C2(C)C (stereo not given) | 58* | -2 | 7 | 0.4 | -10 | -20
CCO[C@H]1OC(C(=O)N2CCN(C)CC2)=C[C@@H](c2ccc(C(F)(F)F)cc2)[C@@H]1CCCO | 74* | 18 | 11 | 0.3 | -7 | -5
CN1C(=O)C2(Nc3ccccc3-c3nc4ccccc4n32)c2ccccc21 (stereo not given) | 84* | 1 | 15 | 0.2 | -5 | 12
COc1ccc(NC(=O)CSc2nc3n[nH]c(C)c3c(=N)n2-c2ccc(Cl)c(C)c2)cc1OC | x | x | -5 | x | x | 3
CCNc1nc(NCC)nc(N/N=C/c2ccc(O)c(O)c2)n1 | 61* | 19 | -2 | 0.4 | -23 | -4
COc1ccc(-n2cnc3cc(C(=O)NCCN4CCOCC4)ccc32)cc1 | -1 | -2 | -1 | 1 | -2 | -7
CC1(C)CC(N=C2C([N+](=O)[O-])=CC=C3C2=NC2(CCCCC2)N3O)CC(C)(C)N1 | x | x | 16 | x | -32 | 11
SMILES | Diaphorase inh | G6PDH CS | PfG6PD inh | Diaphorase act | Tb hexokinase | HKDC1 inh
Cc1ccc(S(=O)(=O)NN=C2CCc3ccccc32)cc1 | x | x | 18 | x | x | x
O=S(=O)(Nc1cccc2ccccc12)c1ccccc1F | x | x | 11 | x | x | 4
Cc1cccc(/C=N/NC(=O)C(C)Nc2cccc3ccccc23)n1 (stereo not given) | 28 | 50* | 6 | 0.7 | -18 | 0
O=C(/C=C/c1ccc(F)cc1)NC(=S)NNC(=O)c1cnccn1 | x | x | -11 | x | -14 | -31
COc1ccc(-n2c(NC(=O)c3ccco3)c(C#N)c3nc4ccccc4nc32)cc1 | 70* | 42 | 15 | 0.3 | -5 | 13
Cc1cc(C)n(CCC(=O)N/N=C/c2cccc([N+](=O)[O-])c2)n1 | x | x | 8 | x | -4 | 4
O=C(NCC(=O)N(c1ccccc1F)C(C(=O)NC1CCCC1)c1cccnc1)c1ccco1 (stereo not given) | x | x | -12 | x | x | -3
COc1cccc(/C=N/n2c(-c3n[nH]c4c3CCC4)n[nH]c2=S)c1O | 58* | 28 | 43 | 0.4 | -3 | 8
c1cc(SSc2ccncc2)ccn1 | x | x | 65* | x | x | -5
Cc1ccc(-c2nc3c4ccccc4ccn3c2Cc2ccccc2)cc1 | x | x | 50 | x | x | x
Cc1ccc(S(=O)(=O)/N=C2/C=C(Sc3ncn[nH]3)C(=O)c3ccccc32)c(C)c1 | 69* | 37 | x | 0.3 | 20 | x
N=C1/C(=C/c2ccc(-c3cccc(C(=O)O)c3)o2)C(=O)N=C2SC=C(c3ccccc3)N12 | 54* | 2 | -15 | 0.5 | 20 | 20
CCCCCC(=O)N1C[C@H](n2cc(C3CC3)nn2)[C@@H](O)C[C@@H]1c1ccc(Cl)cc1 | x | x | 6 | x | x | x
COc1cc(CN2CCC(C(=O)N3CCN(c4ccccc4F)CC3)CC2)cc(OC)c1O | 32 | 54* | 0 | 0.7 | 10 | -1
Cc1ccc(-n2nnc3c(SCC(=O)NCc4ccco4)ncnc32)cc1 | 57* | 0 | -6 | 0.4 | -1 | -2
CC(C)Cc1ccc(CN2CCCC(NC(=O)CCN3CCCO3)C2)cc1 (stereo not given) | x | x | 9 | x | x | -5
O=C(O)c1cc2nc(-c3ccccc3)cc(-c3ccccc3)n2n1 | 59* | 23 | -3 | 0.4 | -9 | 11
CCc1cc2c(=O)n(-c3ccccc3)c(=S)[nH]c2s1 | 81* | 6 | 44 | 0.2 | -19 | -7
S=c1[nH]ncn1/N=C/c1cccc(Oc2ccccc2)c1 | 85* | 8 | 21 | 0.2 | -5 | -3
COc1ccc2ccccc2c1C(=O)/C=C\c1ccoc1 | 52* | 8 | 26 | 0.5 | -24 | 15
CC[n+]1ccc(/C=C2\Sc3ccccc3N2CCCS(=O)(=O)[O-])c2ccccc21 | 7 | 15 | -2 | 0.9 | 7 | -3
COc1ccc2[nH]c(=O)c(C(c3nnnn3CC3CCCO3)N3CCCCC3)cc2c1 (stereo not given) | 18 | 10 | 13 | 0.8 | -5 | -7
CCCCCCCCCCCCCCCC(O)C(N)CO (stereo not given) | -128 | 12 | -7 | 2.3* | -8 | -7
COc1cccc(CNC(=O)C2CCC(=O)N(CC3CCCCC3)C2)c1OC (stereo not given) | x | x | -2 | x | x | 1
CC(=O)NC(CC(=O)N1CCCC1)c1ccccc1 (stereo not given) | x | x | 12 | x | x | -6

Assay outcomes from PubChem BioAssay.
